Assay outcomes: PubChem, Broad Institute
A selection follows.
PGC1a Ac signal: raises PGC1a acetylation signal in U2OS cells | hit rate 0.21% among 350,000 | activation, % at 15.6 µM | U2OS PGC1a acetylation AlphaScreen, overnight | AID 651723;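 active = every replicate reaching activation of at least 50%, whatever the mean replicate activation; inconclusive = replicates that disagree or another doubt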;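 note: hits raise the AlphaScreen acetylation signal above neutral controls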
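System: Flag-PGC1a/GCN5 U2OS cells | Quantity: 7000 cells/well | Times: Overnight compound treatment, 37 °C | Measured by: AlphaScreen proximity luminescence, anti-acetyl-lysine antibody | Dosing: One concentration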
Hep G6PC suppr: hepatocyte G6PC expression change via PGC-1a acetylation activation; shares compounds with PGC1a Ac signal; 240 tested, under 10 active; primary mouse hepatocytes, G6PC mRNA qPCR, forskolin; G6PC suppression (normalized activity, % of positive control; higher = more suppression), % at 26 µM;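 active = dose curves showing G6PC suppression whose half-maximal dose is at most twice the top valid dose; inconclusive = flat curves with moderate negative activity, or unreliable fits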;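 note: G6PC expression relative to GAPDH housekeeping gene as delta delta Ct; 0% = median of neutral control wells and 100% = median of positive control wells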
PCK1 hep suppr: PGC-1a acetylation activator altering hepatocyte PCK1 expression | shares compounds with PGC1a Ac signal | primary mouse hepatocytes, PCK1 mRNA qPCR, forskolin-stimulated | PCK1 expression decrease, unspecified at 26 µM | 230 tested, under 10 active;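 active = compounds lowering PCK1 expression whose fitted half-maximal concentration is at most twice the top tested dose; inconclusive = flat fit with moderate opposite-direction effect, or poor fit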;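 note: values are delta delta Ct of PCK1 relative to GAPDH; higher delta delta Ct means lower PCK1 expression so positive values indicate hits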
Hep PGC-1a down: hepatocyte PGC-1a expression change via PGC-1a acetylation activation | shares compounds with PGC1a Ac signal | primary mouse hepatocytes, PGC-1a mRNA qPCR, forskolin; top dose 26 µM | max activity (PGC-1a expression decrease), % | 240 tested, under 10 active | AID 743467;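 active = compound lowering PGC-1a expression with fitted half-maximal concentration at most twice its top tested dose; inconclusive = flat curve with moderate opposite-direction effect, or poor fit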;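 note: 0% = neutral control wells median and 100% = positive control wells median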
Starred values were filed as active, the others as inactive; [ ] = another dose, or the depositor's remark.

Cc1noc(C)c1NC(=O)N(C)C[C@H]1OCCCC[C@@H](C)Oc2ccc(NC(=O)Cc3ccccc3)cc2C(=O)N([C@@H](C)CO)C[C@@H]1C was read as PGC1a Ac signal -44.4.
`COc1ccc(C(c2nnnn2C2CCCC2)N2CCC(C)CC2)c(OC)c1` (stereo not given) gave PGC1a Ac signal 100.2*, Hep G6PC suppr 99.7, PCK1 hep suppr 137 and Hep PGC-1a down 133.9.
For O=C(Nc1ccc(OCC(=O)N2CCC(Cc3ccccc3)CC2)cc1)c1ccco1 the results were PGC1a Ac signal 67.4*, PCK1 hep suppr 0.009 and Hep PGC-1a down 22.9.
Screening CN1CCN(/N=C/c2ccc(OCc3ccccc3)cc2)CC1 returned PGC1a Ac signal -41.1.
Screening CN(c1ccccc1)S(=O)(=O)c1ccc(Cl)nc1 returned PGC1a Ac signal -44.1.
Screening Cc1ccc(N)cc1S(=O)(=O)N(C)C returned PGC1a Ac signal -45.6.
`COc1ccc(CN2CCn3ncc(C(=O)Nc4ccccc4)c3C2=O)cc1` gave PGC1a Ac signal -129.1, Hep G6PC suppr 87.7, PCK1 hep suppr 38.7 and Hep PGC-1a down 52.6.
Cc1noc(C)c1NC(=O)Nc1cccc2c1O[C@H](CN(C)Cc1ccc(Oc3ccccc3)cc1)[C@H](C)CN([C@@H](C)CO)C2=O was read as PGC1a Ac signal -99.9.
Screening CCOCCOC(=O)C(C)Oc1ccc(Oc2nc(Cl)ccc2Cl)cc1 (stereo not given) returned PGC1a Ac signal -88.5.
For C=CC(=O)NC(C)(C)Cc1ccccc1 the results were PGC1a Ac signal -44.0.
`C=C1C(=O)O[C@@H]2[C@H]1[C@@H](OC(=O)/C(C)=C/C)C/C(C)=C\C(=O)/C=C(\C)[C@@H]2O` gave PGC1a Ac signal 197.7*.
Screening Cc1cc(C(=O)Nc2cccc3c2O[C@H](CN(C)C(=O)Nc2ccc4c(c2)OCO4)[C@@H](C)CN([C@H](C)CO)C3=O)n(C)n1 returned PGC1a Ac signal -57.6.
CCOC(=O)Cn1cc(/C=C(/C#N)C(=O)NC(C)C)c2ccccc21 was read as PGC1a Ac signal -48.9.
Screening O=C(CCn1nnc2ccccc21)Nc1nnc(Cc2ccccc2)s1 returned PGC1a Ac signal 62.8*, Hep G6PC suppr -50.5 and Hep PGC-1a down inconclusive.
COc1ccc(C(=O)NC(=S)N(C)Cc2ccccc2)cc1Br was read as PGC1a Ac signal -49.2.
O=C(Nc1cccnc1)c1ccc(Oc2ccccc2)cc1 was read as PGC1a Ac signal 78.5*, Hep G6PC suppr -13.9, PCK1 hep suppr 9.49 and Hep PGC-1a down inconclusive.
`O=C(CCl)Nc1cc(SCC(O)CO)cc([N+](=O)[O-])c1` (stereo not given) gave PGC1a Ac signal -52.5.
Screening O=S(=O)(/C(=C\c1ccc(C(F)(F)F)cc1)c1nc2ccccc2[nH]1)c1ccccc1 returned PGC1a Ac signal -59.8.
For O=C(COC(=O)c1ccco1)NCc1ccc2c(c1)OCO2 the results were PGC1a Ac signal -45.3.
Screening O=C(NN1c2ccccc2CCc2ccccc21)c1ccccc1Br returned PGC1a Ac signal inconclusive, Hep G6PC suppr 167.9, PCK1 hep suppr 102 and Hep PGC-1a down 88.4.
C[C@H](CO)N1C[C@H](C)[C@@H](CN(C)CC2CCOCC2)Oc2ncc(Br)cc2C1=O was read as PGC1a Ac signal -88.9.
For CC(=O)c1ccc(N2CCN(C(=O)C(=O)c3c(C)[nH]c4ccccc34)CC2)cc1 the results were PGC1a Ac signal 65.6*, Hep G6PC suppr -36.6, PCK1 hep suppr -14 and Hep PGC-1a down -13.9.
Cc1cc(=O)n2[nH]c(=O)c(N=Nc3ccccc3)c2[nH]1 was read as PGC1a Ac signal -43.6.
Screening COc1cccc2c1C(=O)c1c(O)c3c(c(O)c1C2=O)C[C@@](O)(C(C)=O)C[C@@H]3O[C@H]1C[C@H](N)[C@H](O)[C@H](C)O1 returned PGC1a Ac signal -50.9.
Screening O=C(Nc1nc2cc3c(cc2s1)OCCO3)c1ccncc1 returned PGC1a Ac signal -62.2.
Cc1ccc(-c2[nH]ncc2/C=C(\C#N)C(=O)NC2CCCCC2)cc1 was read as PGC1a Ac signal -40.8.
`COc1cc(CNCCN2CCOCC2)ccc1OCc1ccc(Cl)cc1Cl` gave PGC1a Ac signal -101.4.
Cc1nn(CCCC(=O)O)c(C)c1[N+](=O)[O-] was read as PGC1a Ac signal -42.5.
CN(C)c1ccnc2sc(C(N)=O)c(N)c12 was read as PGC1a Ac signal -47.8.
COc1cc(NC(=O)NCc2ccco2)ccc1-c1ccc(NC(=O)NCc2ccco2)cc1OC was read as PGC1a Ac signal -47.8.
`C/C(CC(=O)Nc1ccccc1Br)=N\NC(=O)C(=O)N1CCCC1` gave PGC1a Ac signal -43.9.
`N#Cc1cc2c(=O)n3ccccc3nc2n(Cc2cccnc2)c1=O` gave PGC1a Ac signal -49.0.
Screening O=[N+]([O-])c1ccc(S(=O)(=O)c2cccc(C(F)(F)F)c2)nc1 returned PGC1a Ac signal 172.1*.
For OCC1OC(Oc2c(Br)cc(Br)cc2Br)C(O)C(O)C1O (stereo not given) the results were PGC1a Ac signal -62.8.
c1nc(NC2CCCCCC2)c2[nH]cnc2n1 was read as PGC1a Ac signal -40.9.
For O=C(Nc1ccc2c(c1)OCO2)C1CCN(c2ccc(S(=O)(=O)N3CCOCC3)cc2)CC1 the results were PGC1a Ac signal -47.9, Hep G6PC suppr -45.3, PCK1 hep suppr 0.278 and Hep PGC-1a down 40.9.
Screening CC(C)C#Cc1cnc2c(c1)C(=O)N([C@H](C)CO)C[C@H](C)[C@H](CN(C)C(=O)CN1CCOCC1)O2 returned PGC1a Ac signal -57.7.
Screening O=C(c1cccs1)N1CCN(c2nnc(-c3ccccc3)c3ccccc23)CC1 returned PGC1a Ac signal 69.4*, Hep G6PC suppr 18.7, PCK1 hep suppr -6.83[8 µM] and Hep PGC-1a down 34.3.
`C[C@@H]1CN([C@@H](C)CO)C(=O)c2c(c3ccccc3n2C)-c2ccccc2CO[C@@H]1CN(C)C(=O)Nc1ccc2c(c1)OCO2` gave PGC1a Ac signal 81.0*, Hep G6PC suppr -2.9[23.5 µM], PCK1 hep suppr 25.5[23.5 µM] and Hep PGC-1a down 34.2.
Cc1cc(F)cc(-c2cc(C(=O)NCc3ccccc3)[nH]n2)c1 was read as PGC1a Ac signal -41.3.
`O=CNCCc1nc2ccccc2n1CCc1ccccc1` gave PGC1a Ac signal -52.9.
Screening N/C(=N\OC(=O)CCCOc1ccccc1)c1ccc([N+](=O)[O-])cc1 returned PGC1a Ac signal -90.1.
CC(=O)Nc1nonc1-c1nc2ccccc2n1Cc1ccccc1 was read as PGC1a Ac signal 61.4*, Hep G6PC suppr -7.0, PCK1 hep suppr 11.4 and Hep PGC-1a down inconclusive.
N#Cc1ccccc1COC(=O)c1ccc2c(c1)OCCO2 was read as PGC1a Ac signal inconclusive, Hep G6PC suppr -9.2, PCK1 hep suppr 10.7 and Hep PGC-1a down -15.8.
For C=CCNc1nc(Cl)nc(NCc2ccco2)n1 the results were PGC1a Ac signal -41.9.
Screening Nc1[nH]ncc1N=Nc1ccc(Cl)cc1 returned PGC1a Ac signal 65.3*.
`CCn1cc(C(=O)NCc2cccnc2)c2cc(OC)c(OC)cc2c1=O` gave PGC1a Ac signal -45.4.
